Measured values published in paper PMC13424379 (Fundamental Research, 2024).

Experiments:
[1] = system: Tg (fli1a: EGFP) zebrafish; test: Zebrafish vascular injury model; assay type: in vivo; settings: for dose relation of the ameliorative effect on vascular injury: different concentrations, PTK787 model
How it was run: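 Tg(fli1a:EGFP) embryos at 24 hpf were dechorionated with 1 mg·mL⁻¹ protease E and placed 10 per well, 3 wells per group, in fish water (NaCl/KCl/CaCl2/MgSO4). Groups were vehicle (0.1% DMSO), 0.2 µg·mL⁻¹ PTK787, PTK787 plus 0.2 mg·mL⁻¹ aspirin, and PTK787 plus test compound. Exposure lasted 24 h at 28.5 °C on a 14/10 h light/dark cycle. ISV development was observed and ISV length measured.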

T1R2 = biological target: T1, T1R2 (Homo sapiens, UniProt Q8TE23); test: T1R2-HEMT biosensor interaction, dissociation constant; assay type: binding
T1 sequence (Q8TE23 20-839): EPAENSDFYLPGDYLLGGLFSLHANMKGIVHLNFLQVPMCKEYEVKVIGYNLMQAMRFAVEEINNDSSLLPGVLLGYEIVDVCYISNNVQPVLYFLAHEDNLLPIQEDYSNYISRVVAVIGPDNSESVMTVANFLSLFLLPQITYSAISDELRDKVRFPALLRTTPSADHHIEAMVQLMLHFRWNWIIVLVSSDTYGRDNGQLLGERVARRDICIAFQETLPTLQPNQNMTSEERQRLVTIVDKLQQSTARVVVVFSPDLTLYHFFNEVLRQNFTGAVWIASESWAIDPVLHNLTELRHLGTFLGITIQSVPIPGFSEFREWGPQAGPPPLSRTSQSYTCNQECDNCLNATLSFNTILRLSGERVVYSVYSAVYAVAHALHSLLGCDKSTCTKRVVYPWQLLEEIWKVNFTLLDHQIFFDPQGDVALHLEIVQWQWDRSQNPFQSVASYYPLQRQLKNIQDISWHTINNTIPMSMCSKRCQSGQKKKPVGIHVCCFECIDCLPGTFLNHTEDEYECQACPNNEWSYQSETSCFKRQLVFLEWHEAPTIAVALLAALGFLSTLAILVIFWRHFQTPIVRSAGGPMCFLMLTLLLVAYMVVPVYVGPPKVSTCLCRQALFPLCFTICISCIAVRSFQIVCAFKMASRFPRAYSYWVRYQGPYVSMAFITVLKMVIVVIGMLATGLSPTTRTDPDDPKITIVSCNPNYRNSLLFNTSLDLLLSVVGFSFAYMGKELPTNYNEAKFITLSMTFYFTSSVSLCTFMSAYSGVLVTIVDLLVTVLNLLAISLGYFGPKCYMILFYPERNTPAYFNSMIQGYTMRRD
How it was run: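 Recombinant T1R2 and T1R3 proteins (100 μg·mL⁻¹) were immobilised on an AlGaAs/GaAs HEMT chip at 4 °C. Test compounds in 0.5% DMSO were applied at eleven concentrations from 0.1 pmol·L⁻¹ to 1 mmol·L⁻¹. KD was derived by a linear fit of [C]/ΔI against [C], where ΔI is the current change and ΔImax the saturated current change.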

T1R3 = biological target: T2, T1R3 (Homo sapiens, UniProt Q7RTX0); test: T1R3-HEMT biosensor interaction, dissociation constant; assay type: binding
T2 sequence (Q7RTX0 21-852): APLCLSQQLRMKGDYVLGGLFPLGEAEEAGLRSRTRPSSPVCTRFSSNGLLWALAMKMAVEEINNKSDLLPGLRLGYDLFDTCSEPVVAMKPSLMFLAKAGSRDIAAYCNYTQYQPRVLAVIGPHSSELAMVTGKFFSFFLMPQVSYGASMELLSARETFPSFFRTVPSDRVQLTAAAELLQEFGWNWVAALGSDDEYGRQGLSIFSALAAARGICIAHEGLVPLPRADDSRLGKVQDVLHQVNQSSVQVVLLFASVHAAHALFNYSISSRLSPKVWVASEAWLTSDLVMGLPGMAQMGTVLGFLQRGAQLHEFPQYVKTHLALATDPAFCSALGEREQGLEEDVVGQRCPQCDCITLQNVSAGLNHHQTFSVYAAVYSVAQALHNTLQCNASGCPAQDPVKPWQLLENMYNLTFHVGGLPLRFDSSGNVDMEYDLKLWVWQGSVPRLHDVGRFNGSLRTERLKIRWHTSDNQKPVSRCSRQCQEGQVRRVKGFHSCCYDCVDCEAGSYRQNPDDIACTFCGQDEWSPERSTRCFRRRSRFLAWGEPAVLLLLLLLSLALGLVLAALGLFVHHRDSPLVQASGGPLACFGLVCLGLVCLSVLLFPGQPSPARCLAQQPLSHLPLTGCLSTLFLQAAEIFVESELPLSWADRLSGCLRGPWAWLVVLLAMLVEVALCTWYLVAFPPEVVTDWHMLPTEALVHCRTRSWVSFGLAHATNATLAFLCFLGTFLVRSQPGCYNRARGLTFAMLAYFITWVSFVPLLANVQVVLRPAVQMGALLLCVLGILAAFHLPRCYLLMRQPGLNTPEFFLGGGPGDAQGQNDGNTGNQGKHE

Tg (mpx: EGFP) zebrafish = test: Zebrafish immunocompromised model; assay type: in vivo; settings: for immune enhancement (number of neutrophils): compared to the model group
[2] = 25 µM·L^−1, with 0.2 µg·mL^−1 PTK787, compared with the model group

Kd (T1R2) | Kd (T1R3) | Structure (SMILES) | dose relation of the ameliorative effect on vascular injury [1] | effect on ISVs [1, 2] | also measured
1.06 nM | 0.0882 nM | C=C1CCC[C@]2(C)C=C3OC(=O)C(C)=C3C[C@@H]12 [atractylenolide I] | dose-dependent effects |  | effect on ISVs ([1]; 50 µM·L^−1, with 0.2 µg·mL^−1 PTK787, compared with the model group): significantly promote ISVs
 |  | CCC1=C[C@@H]2CN(C1)Cc1c([nH]c3ccccc13)[C@@](C(=O)OC)(c1cc3c(cc1OC)N(C)[C@H]1[C@@](O)(C(=O)OC)[C@H](OC(C)=O)[C@]4(CC)C=CCN5CC[C@]31[C@@H]54)C2 [vinorelbine, Vinorelbine, reference compound] |  |  | number of neutrophils in the zebrafish tail (Tg (mpx: EGFP) zebrafish; 100 µg·mL^−1, model construction): significantly reduced
52.5 nM | 0.217 nM | C[C@@H]1CC[C@@]2(OC1)O[C@H]1C[C@H]3[C@@H]4CC=C5C[C@@H](O)C[C@@H](O)[C@]5(C)[C@H]4CC[C@]3(C)[C@H]1[C@@H]2C [ruscogenin] | stronger at medium and high doses | significantly promote ISVs | immune enhancement (number of neutrophils) (Tg (mpx: EGFP) zebrafish; 100 µM·L^−1, with 100 µg·mL^−1 vinorelbine): immune-enhancing effect
0.0017 nM | 0.641 nM | COc1ccc(-c2coc3cc(O)ccc3c2=O)cc1O [calycosin] | stronger at a low dose | significantly promote ISVs | immune enhancement (number of neutrophils) (Tg (mpx: EGFP) zebrafish; 50 µM·L^−1, with 100 µg·mL^−1 vinorelbine): immune-enhancing effect
 |  | Clc1ccc(Nc2nnc(Cc3ccncc3)c3ccccc23)cc1 [PTK787, Vatalanib (PTK787) 2HCl, reference compound] |  |  | total length of ISVs ([1]; 0.2 µg·mL^−1, compared with the control group, 24 h exposure): significantly reduce; teratogenicity ([1]; 0.2 µg·mL^−1, zebrafish embryos): not teratogenic
